# Source: ChEMBL document CHEMBL3352338, “Development and biological evaluation of potent and selective c-KIT(D816V) inhibitors” (J Med Chem, 2014)
# The source made the active and inactive calls. No cut-off for these calls is given here.
# Columns and labels:
# [1] = target: Mast/stem cell growth factor receptor Kit (Homo sapiens, UniProt P10721); assay: Inhibition of wild type c-KIT (unknown origin)
# [2] = target: Mast/stem cell growth factor receptor Kit (Homo sapiens, UniProt P10721, D816V); assay: Inhibition of c-KIT D816V mutant (unknown origin)
# [3] = target: Phosphatidylinositol 4,5-bisphosphate 3-kinase catalytic subunit alpha isoform (Homo sapiens, UniProt P42336); assay: Inhibition of PI3Kalpha (unknown origin)
# [4] = target: Signal transducer and activator of transcription 3 (Homo sapiens) (UniProt P40763); assay: Inhibition of STAT3 phosphorylation in imatinib-resistant human HMC-1.2 cells at 5 uM after 1 hr by Western immunoblotting analysis
# [5] = Antiproliferative activity against human HMC-1.2 cells carrying V560G, D816V mutant assessed as cell growth inhibition by MTT assay; assay type: functional, cell-based
# How it was run: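 Cell viability by MTT assay in imatinib-resistant HMC-1.2 human mast cells (V560G, D816V), 48 h exposure across a range of concentrations.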
# Mast/stem cell growth factor receptor Kit (Homo sapiens, UniProt P10721), sequence (P10721 whole entry): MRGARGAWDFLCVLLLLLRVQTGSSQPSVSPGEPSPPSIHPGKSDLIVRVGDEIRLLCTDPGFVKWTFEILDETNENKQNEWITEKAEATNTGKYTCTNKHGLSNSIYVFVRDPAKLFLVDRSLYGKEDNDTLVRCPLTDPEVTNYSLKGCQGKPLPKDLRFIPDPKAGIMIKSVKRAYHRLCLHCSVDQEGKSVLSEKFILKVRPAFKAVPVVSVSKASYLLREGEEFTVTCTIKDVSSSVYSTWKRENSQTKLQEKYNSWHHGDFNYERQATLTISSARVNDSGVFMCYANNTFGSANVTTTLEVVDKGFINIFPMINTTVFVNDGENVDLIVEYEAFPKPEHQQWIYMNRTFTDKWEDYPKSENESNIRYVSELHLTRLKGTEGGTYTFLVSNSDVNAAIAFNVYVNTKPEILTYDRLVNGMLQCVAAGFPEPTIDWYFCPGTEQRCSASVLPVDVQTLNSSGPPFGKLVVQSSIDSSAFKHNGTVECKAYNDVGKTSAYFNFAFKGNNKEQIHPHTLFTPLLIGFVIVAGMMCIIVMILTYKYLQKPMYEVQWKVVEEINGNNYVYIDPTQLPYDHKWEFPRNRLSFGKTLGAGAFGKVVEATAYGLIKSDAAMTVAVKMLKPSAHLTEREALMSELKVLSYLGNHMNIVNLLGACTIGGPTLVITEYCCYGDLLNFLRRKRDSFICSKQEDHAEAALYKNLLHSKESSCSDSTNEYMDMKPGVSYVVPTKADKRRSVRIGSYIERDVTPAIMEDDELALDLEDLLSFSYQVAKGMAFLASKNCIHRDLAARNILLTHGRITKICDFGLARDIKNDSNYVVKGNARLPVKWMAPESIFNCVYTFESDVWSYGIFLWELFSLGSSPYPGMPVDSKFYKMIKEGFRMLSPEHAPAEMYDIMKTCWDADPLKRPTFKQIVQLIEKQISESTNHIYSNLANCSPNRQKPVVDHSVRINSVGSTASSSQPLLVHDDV
# Mast/stem cell growth factor receptor Kit (Homo sapiens, UniProt P10721, D816V), sequence (P10721 26-976 D816V limits assumed): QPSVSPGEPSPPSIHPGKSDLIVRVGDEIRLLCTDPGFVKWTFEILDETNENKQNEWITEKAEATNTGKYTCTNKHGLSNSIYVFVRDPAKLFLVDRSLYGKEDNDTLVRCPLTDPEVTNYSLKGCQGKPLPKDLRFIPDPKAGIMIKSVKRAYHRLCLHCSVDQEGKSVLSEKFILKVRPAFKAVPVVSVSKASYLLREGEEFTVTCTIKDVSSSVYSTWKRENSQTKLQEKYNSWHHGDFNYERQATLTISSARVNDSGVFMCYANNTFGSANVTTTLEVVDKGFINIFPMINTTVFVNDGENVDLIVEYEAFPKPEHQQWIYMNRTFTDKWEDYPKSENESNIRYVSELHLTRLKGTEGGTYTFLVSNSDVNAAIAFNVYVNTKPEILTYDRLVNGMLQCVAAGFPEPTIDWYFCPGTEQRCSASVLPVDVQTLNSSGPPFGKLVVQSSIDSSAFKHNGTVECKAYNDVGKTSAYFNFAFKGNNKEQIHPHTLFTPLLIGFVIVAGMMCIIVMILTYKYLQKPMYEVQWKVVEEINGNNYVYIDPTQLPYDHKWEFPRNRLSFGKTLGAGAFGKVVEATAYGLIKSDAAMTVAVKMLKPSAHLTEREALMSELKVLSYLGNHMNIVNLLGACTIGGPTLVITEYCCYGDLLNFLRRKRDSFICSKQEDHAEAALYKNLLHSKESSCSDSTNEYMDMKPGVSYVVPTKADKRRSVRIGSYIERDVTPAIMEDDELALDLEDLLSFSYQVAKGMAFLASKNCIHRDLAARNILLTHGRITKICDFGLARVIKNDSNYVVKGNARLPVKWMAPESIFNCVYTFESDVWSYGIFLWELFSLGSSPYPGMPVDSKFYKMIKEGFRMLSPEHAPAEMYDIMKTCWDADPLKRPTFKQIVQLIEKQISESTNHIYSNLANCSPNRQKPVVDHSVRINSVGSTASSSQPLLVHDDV
# Phosphatidylinositol 4,5-bisphosphate 3-kinase catalytic subunit alpha isoform, sequence (P42336 whole entry, canonical isoform): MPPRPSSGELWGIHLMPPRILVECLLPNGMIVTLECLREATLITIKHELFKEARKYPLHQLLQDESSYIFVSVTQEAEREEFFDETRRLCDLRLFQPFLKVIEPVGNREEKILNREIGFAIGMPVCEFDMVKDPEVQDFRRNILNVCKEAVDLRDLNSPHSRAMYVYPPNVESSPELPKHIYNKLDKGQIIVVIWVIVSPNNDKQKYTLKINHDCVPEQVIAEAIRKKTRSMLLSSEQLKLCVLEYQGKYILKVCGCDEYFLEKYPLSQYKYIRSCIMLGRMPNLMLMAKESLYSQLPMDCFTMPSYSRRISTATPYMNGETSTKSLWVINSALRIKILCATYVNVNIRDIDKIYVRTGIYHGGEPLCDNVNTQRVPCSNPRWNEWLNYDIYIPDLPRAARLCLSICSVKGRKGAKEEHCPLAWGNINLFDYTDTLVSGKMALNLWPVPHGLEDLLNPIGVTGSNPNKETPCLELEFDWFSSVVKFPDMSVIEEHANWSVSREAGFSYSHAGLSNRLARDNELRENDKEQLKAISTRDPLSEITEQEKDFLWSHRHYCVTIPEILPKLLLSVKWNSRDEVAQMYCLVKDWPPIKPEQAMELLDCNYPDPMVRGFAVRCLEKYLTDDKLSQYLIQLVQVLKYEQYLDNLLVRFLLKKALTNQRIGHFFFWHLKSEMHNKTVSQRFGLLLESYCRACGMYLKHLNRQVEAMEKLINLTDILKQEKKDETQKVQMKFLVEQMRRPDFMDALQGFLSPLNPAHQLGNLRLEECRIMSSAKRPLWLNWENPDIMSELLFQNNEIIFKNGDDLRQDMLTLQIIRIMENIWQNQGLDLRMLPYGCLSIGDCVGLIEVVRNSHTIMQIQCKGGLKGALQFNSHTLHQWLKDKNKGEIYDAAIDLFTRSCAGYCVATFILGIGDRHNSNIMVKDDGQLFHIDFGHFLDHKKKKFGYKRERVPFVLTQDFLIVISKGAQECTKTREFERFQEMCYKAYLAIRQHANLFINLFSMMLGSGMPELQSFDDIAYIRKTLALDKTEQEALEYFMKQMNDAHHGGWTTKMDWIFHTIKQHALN
# Signal transducer and activator of transcription 3 (Homo sapiens), sequence (P40763 whole entry): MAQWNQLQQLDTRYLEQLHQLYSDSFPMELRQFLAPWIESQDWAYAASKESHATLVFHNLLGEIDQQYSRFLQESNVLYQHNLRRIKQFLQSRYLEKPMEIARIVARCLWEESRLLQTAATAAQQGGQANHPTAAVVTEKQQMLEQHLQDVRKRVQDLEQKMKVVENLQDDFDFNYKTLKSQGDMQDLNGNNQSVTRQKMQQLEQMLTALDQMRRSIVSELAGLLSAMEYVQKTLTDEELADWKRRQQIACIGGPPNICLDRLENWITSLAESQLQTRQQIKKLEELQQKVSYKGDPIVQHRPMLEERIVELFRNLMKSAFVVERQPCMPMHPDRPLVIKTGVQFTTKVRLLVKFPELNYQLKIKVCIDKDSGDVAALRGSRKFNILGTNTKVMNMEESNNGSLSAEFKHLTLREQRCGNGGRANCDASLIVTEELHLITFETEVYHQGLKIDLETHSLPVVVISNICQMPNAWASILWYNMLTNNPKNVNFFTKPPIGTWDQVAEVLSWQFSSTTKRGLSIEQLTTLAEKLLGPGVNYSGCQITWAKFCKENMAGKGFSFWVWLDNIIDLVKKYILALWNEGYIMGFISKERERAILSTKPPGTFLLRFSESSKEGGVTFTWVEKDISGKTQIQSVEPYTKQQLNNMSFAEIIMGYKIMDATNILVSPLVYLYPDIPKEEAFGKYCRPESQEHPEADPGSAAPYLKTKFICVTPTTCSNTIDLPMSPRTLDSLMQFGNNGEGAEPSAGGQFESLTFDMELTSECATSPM
Structure (SMILES),IC50 [1],IC50 [2],IC50 [3],inhibition [4],IC50 [5]
COc1ccc(-c2c[nH]c3ncc(-c4ccc(Cl)cc4)cc23)cc1OC,–,457 nM,> 10000 nM,–,–
COc1ccc(-c2c[nH]c3ncc(-c4cncc(NS(=O)(=O)c5ccccc5)c4)cc23)cc1OC,–,346 nM,–,Active,–
Cc1ccc(NC(=O)c2ccc(CN3CCN(C)CC3)cc2)cc1Nc1nccc(-c2cccnc2)n1 [IMATINIB],–,–,–,–,17000 nM
Cc1nc(Nc2ncc(C(=O)Nc3c(C)cccc3Cl)s2)cc(N2CCN(CCO)CC2)n1 [DASATINIB],–,–,–,–,820 nM
Nc1cccc(-c2cnc3[nH]cc(-c4ccc(Cl)cc4)c3c2)c1,–,2260 nM,–,–,–
COc1ccc(-c2c[nH]c3ncc(-c4cccc(N)c4)cc23)cc1,–,398 nM,–,–,–
COc1ccc(-c2c[nH]c3ncc(-c4ccccc4C)cc23)cc1OC,–,785 nM,> 10000 nM,–,–
COc1ccc(-c2c[nH]c3ncc(-c4ccccc4N)cc23)cc1OC,–,1330 nM,> 10000 nM,–,–
Cc1ccc(-c2c[nH]c3ncc(-c4cccc(N)c4)cc23)cc1,–,> 10000 nM,–,–,–
Nc1cccc(-c2cnc3[nH]cc(-c4ccccc4N)c3c2)c1,–,1420 nM,–,–,–
Cc1ccc(C(=O)Nc2ccc(CN3CCN(C)CC3)c(C(F)(F)F)c2)cc1C#Cc1cnc2cccnn12 [PONATINIB],–,–,–,–,350 nM
COc1cc(OC)cc(-c2c[nH]c3ncc(-c4cccc(N)c4)cc23)c1,–,320 nM,–,–,–
COc1ccc(-c2c[nH]c3ncc(-c4cccc(F)c4)cc23)cc1OC,–,520 nM,> 10000 nM,–,–
COc1ccc(-c2c[nH]c3ncc(-c4ccc(C)cc4)cc23)cc1OC,> 10000 nM,571 nM,> 10000 nM,–,–
COc1cccc(-c2c[nH]c3ncc(-c4cccc(N)c4)cc23)c1,–,670 nM,–,–,–
COc1ccc(-c2c[nH]c3ncc(-c4ccc(C#N)cc4)cc23)cc1OC,–,426 nM,> 10000 nM,–,–

# Second part, led by results:
IC50 [1],IC50 [2],IC50 [3],inhibition [4],Structure (SMILES),IC50 [5]
1290 nM,67.8 nM,–,–,COc1ccc(-c2c[nH]c3ncc(-c4cnc(N)nc4)cc23)cc1OC,–
56.8 nM,9.1 nM,–,–,COc1ccc(-c2c[nH]c3ncc(-c4ccc(N)cc4)cc23)cc1OC,–
–,126 nM,–,–,COc1ccc(-c2c[nH]c3ncc(-c4cccc(NS(=O)(=O)c5ccccc5)c4)cc23)cc1OC,–
1520 nM,28.7 nM,–,–,COc1cccc(-c2cnc3[nH]cc(-c4ccc(OC)c(OC)c4)c3c2)c1,–
–,104 nM,–,–,COc1ccc(-c2c[nH]c3ncc(-c4cccc(N)c4)cc23)cc1F,–
> 10000 nM,26.2 nM,–,–,COc1cc(N)cc(-c2cnc3[nH]cc(-c4ccc(OC)c(OC)c4)c3c2)c1,–
> 10000 nM,63.8 nM,> 10000 nM,–,COc1ccc(-c2c[nH]c3ncc(-c4cccc(C#N)c4)cc23)cc1OC,–
–,32.1 nM,9700 nM,–,COc1ccc(-c2c[nH]c3ncc(-c4ccncc4)cc23)cc1OC,–
371 nM,32.1 nM,> 10000 nM,–,COc1ccc(-c2cnc3[nH]cc(-c4ccc(OC)c(OC)c4)c3c2)cc1,–
10800 nM,48.8 nM,–,–,COc1ccc(-c2c[nH]c3ncc(-c4ccc5c(c4)OCO5)cc23)cc1OC,–
8540 nM,13.9 nM,–,–,COc1ccc(-c2c[nH]c3ncc(-c4ccc(OCCN5CCOCC5)c(N)c4)cc23)cc1OC,–
–,72.8 nM,> 10000 nM,–,COc1ccc(-c2c[nH]c3ncc(-c4ccc(F)cc4)cc23)cc1OC,–
–,135 nM,> 10000 nM,–,COc1ccc(-c2c[nH]c3ncc(-c4ccccc4)cc23)cc1OC,–
–,102 nM,> 10000 nM,–,COc1ccc(-c2c[nH]c3ncc(-c4cc(F)cc(F)c4)cc23)cc1OC,–
1160 nM,65.1 nM,–,–,COc1ccc(-c2c[nH]c3ncc(-c4cccc(NC(C)=O)c4)cc23)cc1OC,–
–,29.2 nM,> 10000 nM,–,COc1ccc(-c2c[nH]c3ncc(-c4cccc(N(C)C)c4)cc23)cc1OC,–
–,76.7 nM,–,–,Nc1cccc(-c2cnc3[nH]cc(-c4cccc(N)c4)c3c2)c1,–
3330 nM,60.1 nM,> 10000 nM,–,COc1ccc(-c2c[nH]c3ncc(-c4cccnc4)cc23)cc1OC,–
> 10000 nM,24.6 nM,–,–,COc1ccc(-c2c[nH]c3ncc(-c4ccc(C)c(N)c4)cc23)cc1OC,1430 nM
1060 nM,6.3 nM,> 10000 nM,–,COc1ccc(-c2c[nH]c3ncc(-c4cccc(N)c4)cc23)cc1OC,1680 nM
–,10.8 nM,1450 nM,–,COc1ccc(-c2c[nH]c3ncc(-c4cncc(N)c4)cc23)cc1OC,–
5460 nM,29.2 nM,–,–,COc1ccc(-c2cnc3[nH]cc(-c4ccc(OC)c(OC)c4)c3c2)c(OC)c1,–
–,261 nM,> 10000 nM,–,COc1ccc(-c2c[nH]c3ncc(-c4cccc(C)c4)cc23)cc1OC,–
